From ChEMBL document CHEMBL5625186, “Synthesis, cytotoxicity, antioxidant activity and molecular modeling of new NSAIDs-EBS derivatives” (Eur J Med Chem, 2023)
Active and inactive are the calls of the source. No cut-off for these calls is given here.

Columns and labels:
A549 = assay: Cytotoxicity against human A549 cells measured after 24 to 72 hrs by MTT assay; type: functional, cell-based
Summary of the method: (§1)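 Cells were grown in RPMI 1640 with 10% FBS and penicillin/streptomycin at 37 °C, 5% CO2. They were seeded at 1×10^4 cells/well and allowed to attach for 24 h. Compounds at various concentrations were then applied for 24, 48 or 72 h (DMSO below 1.25%). MTT (5.0 mg/mL) was added 3 h before the end, formazan was dissolved in DMSO and OD was read at 570 nm. Doxorubicin served as reference. Data are mean ± SD, n=3.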

MCF7 = assay: Cytotoxicity against human MCF7 cells measured after 24 to 72 hrs by MTT assay; type: functional, cell-based; summary of the method: as §1
BGC-823 = assay: Cytotoxicity against human BGC-823 cells measured after 24 to 72 hrs by MTT assay; type: functional, cell-based; summary of the method: as §1
SW480 = assay: Cytotoxicity against human SW480 cells measured after 24 to 72 hrs by MTT assay; type: functional, cell-based; summary of the method: as §1
[1] = biological target: T1, Thioredoxin reductase 1, cytoplasmic (Rattus norvegicus, UniProt O89049); assay: Inhibition of rat TrxR1 using DTNB as substrate preincubated for 15 mins followed by substrate addition and measured for 20 mins by colorimetric method
T1 sequence (O89049 whole entry): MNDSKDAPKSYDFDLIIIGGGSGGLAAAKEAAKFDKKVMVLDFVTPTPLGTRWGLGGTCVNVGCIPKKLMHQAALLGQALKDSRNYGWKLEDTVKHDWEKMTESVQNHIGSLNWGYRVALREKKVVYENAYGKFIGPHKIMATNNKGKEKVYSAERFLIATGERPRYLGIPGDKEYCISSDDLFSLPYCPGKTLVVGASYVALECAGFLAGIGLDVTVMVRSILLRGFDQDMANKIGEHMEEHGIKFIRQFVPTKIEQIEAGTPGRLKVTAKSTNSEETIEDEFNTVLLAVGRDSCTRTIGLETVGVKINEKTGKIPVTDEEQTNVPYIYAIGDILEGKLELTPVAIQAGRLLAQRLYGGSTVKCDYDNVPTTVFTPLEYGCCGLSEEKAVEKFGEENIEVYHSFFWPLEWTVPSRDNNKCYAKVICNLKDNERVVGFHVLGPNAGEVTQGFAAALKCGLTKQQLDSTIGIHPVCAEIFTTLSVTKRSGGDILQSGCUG
Summary of the method: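 Rat TrxR1 (5 nM) was used in 100 mM potassium phosphate pH 7.0 with 1 mM EDTA, 0.1 mg/ml BSA and 0.2 mM NADPH. […] DTNB was then added and the A412 increase was monitored for 20 min.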

[2] = Potency index, ratio of test compound to vitamin C antioxidant activity assessed as DPPH radical scavenging activity incubated for 30 mins under dark condition; type: functional
Summary of the method: (§2)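 Compounds at a range of concentrations were mixed with DPPH solution and kept 30 min in the dark. Absorbance was read at 517 nm. % activity = [(control A − sample A)/control A] × 100. Vitamin C and ebselen served as positive controls and DMSO as the negative control. Fold is expressed relative to vitamin C (set as 1). Values are mean ± SD of three independent experiments.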

[3] = Antioxidant activity assessed as DPPH radical scavenging activity incubated for 30 mins under dark condition relative to control; type: functional; set-up: concentration or dose not given beside the values; summary of the method: as §2
HeLa = assay: Cytotoxicity against human HeLa cells measured after 24 to 72 hrs by MTT assay; type: functional, cell-based; summary of the method: as §1
[4] = Antioxidant activity assessed as glutathione peroxidase-like activity at 41 mM measured over 3 mins; type: functional
Summary of the method: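 GPx-like rate measured from GSH/glutathione reductase/NADPH coupling in 50 mM phosphate buffer with 0.1% Triton X-100. The compound was added from a 41 mM solution, and the reaction was started with H2O2 (0.8 mM). A340 was followed for 3 min and expressed as ΔA/min. Values were corrected for the H2O2 + GSH background, and for the compound's own absorbance if coloured. Ebselen (41 mM) served as reference.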

DNA = assay: Induction of bleomycin-dependent DNA (unknown origin) damage assessed as absorbance at 0.1 mg/ml measured after 1 hr; type: nucleic-acid assay
Summary of the method: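 The bleomycin-iron/DNA mixture was incubated at 37 °C for 1 h and stopped with 0.1 M EDTA. Colour was developed with 1% TBA plus 25% HCl at 80 °C for 30 min. After ice cooling, DNA damage was read as the increase in absorbance at 532 nm. L-ascorbic acid served as the positive control.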

SMILES	IC50 (A549) [µM]	IC50 (MCF7) [µM]	IC50 (BGC-823) [µM]	IC50 (SW480) [µM]	EC50 [1] [µM]	Ratio [2]	inhibition [3] [%]	IC50 (HeLa) [µM]	Activity [4]	Activity (DNA)
Cc1cccc(Nc2ccccc2C(=O)NCc2ccc(-n3[se]c4ccccc4c3=O)cc2)c1C	3.6	4.2	3.4	4.5	14.3	0.5	54.3	3.8	Active	72.4
O=C(NCc1ccc(-n2[se]c3ccccc3c2=O)cc1)c1ccccc1Nc1cccc(C(F)(F)F)c1	12.7	14.2	8.4	13.7	11.5	0.5	51.5	7.5	–	56.1
CCC1(CC)OCCc2c1[nH]c1c(CC(=O)NCc3ccc(-n4[se]c5ccccc5c4=O)cc3)cccc21	9.8	8.8	9.8	12.3	17.1	0.5	52.1	12.6	–	97.4
CC(C)Cc1ccc(C(C)C(=O)O)cc1 (stereo not drawn) [IBUPROFEN]	> 50	> 50	> 50	> 50	–	–	–	> 50	–	–
CC(=O)Oc1ccccc1C(=O)O [ASPIRIN]	> 50	> 50	> 50	> 50	–	–	–	> 50	–	–
O=C1O[C@H]([C@@H](O)CO)C(O)=C1O	–	–	–	–	–	–	97.2	–	–	292
CC(C(=O)NCCn1[se]c2ccccc2c1=O)c1cccc(C(=O)c2ccccc2)c1 (stereo not drawn)	15.6	10.3	13.6	14.6	23.6	0.3	33.3	11.3	Active	87.6
CC1=C(CC(=O)NCc2ccc(-n3[se]c4ccccc4c3=O)cc2)c2cc(F)ccc2/C1=C\c1ccc([S+](C)[O-])cc1 (stereo not drawn)	8.3	7.4	9.5	9.8	10.4	0.4	42.9	8.4	–	72.4
CC(=O)Oc1ccccc1C(=O)NCCn1[se]c2ccccc2c1=O	10.6	14.5	11.4	14.2	21.4	0.4	41.4	12.7	Active	91.4
CC(C(=O)NCc1ccc(-n2[se]c3ccccc3c2=O)cc1)c1cccc(C(=O)c2ccccc2)c1 (stereo not drawn)	13.2	8.4	11.2	12.5	19.6	0.3	31.3	9.2	–	85.3
COc1ccc2c(c1)c(CC(=O)NCCn1[se]c3ccccc3c1=O)c(C)n2C(=O)c1ccc(Cl)cc1	11.2	10.3	17.4	14.3	24.5	0.3	27.3	13.6	Active	92.4
O=C(NCCn1[se]c2ccccc2c1=O)c1ccccc1Nc1cccc(C(F)(F)F)c1	12.2	12.6	11.4	9.4	24.8	0.4	41.7	15.2	Active	77.7
CC1=C(CC(=O)NCCn2[se]c3ccccc3c2=O)c2cc(F)ccc2/C1=C\c1ccc([S+](C)[O-])cc1 (stereo not drawn)	13.3	14.4	16.6	10.4	27	0.3	29	11.3	Active	68.4
